Screening data: PubChem BioAssay, Johns Hopkins Ion Channel Center
TRPC4 PAM: allosteric potentiators of mouse TRPC4 channel | HEK293 TRPC4beta/mu-opioid, DAMGO EC20, Fluo-4 Ca2+ flux; hits give high values | 310,000 compounds, 0.42% hits | AID 2227 | B-score at 10 µM | Q9QUQ5;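 active = B-score of calcium response area above 5 SD of library B-scores, with initial fluorescence ratio within 5 SD of library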;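 note: B-score of integrated fluorescence ratio over time as area under calcium response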
Target sequence (Q9QUQ5 whole entry, looked up): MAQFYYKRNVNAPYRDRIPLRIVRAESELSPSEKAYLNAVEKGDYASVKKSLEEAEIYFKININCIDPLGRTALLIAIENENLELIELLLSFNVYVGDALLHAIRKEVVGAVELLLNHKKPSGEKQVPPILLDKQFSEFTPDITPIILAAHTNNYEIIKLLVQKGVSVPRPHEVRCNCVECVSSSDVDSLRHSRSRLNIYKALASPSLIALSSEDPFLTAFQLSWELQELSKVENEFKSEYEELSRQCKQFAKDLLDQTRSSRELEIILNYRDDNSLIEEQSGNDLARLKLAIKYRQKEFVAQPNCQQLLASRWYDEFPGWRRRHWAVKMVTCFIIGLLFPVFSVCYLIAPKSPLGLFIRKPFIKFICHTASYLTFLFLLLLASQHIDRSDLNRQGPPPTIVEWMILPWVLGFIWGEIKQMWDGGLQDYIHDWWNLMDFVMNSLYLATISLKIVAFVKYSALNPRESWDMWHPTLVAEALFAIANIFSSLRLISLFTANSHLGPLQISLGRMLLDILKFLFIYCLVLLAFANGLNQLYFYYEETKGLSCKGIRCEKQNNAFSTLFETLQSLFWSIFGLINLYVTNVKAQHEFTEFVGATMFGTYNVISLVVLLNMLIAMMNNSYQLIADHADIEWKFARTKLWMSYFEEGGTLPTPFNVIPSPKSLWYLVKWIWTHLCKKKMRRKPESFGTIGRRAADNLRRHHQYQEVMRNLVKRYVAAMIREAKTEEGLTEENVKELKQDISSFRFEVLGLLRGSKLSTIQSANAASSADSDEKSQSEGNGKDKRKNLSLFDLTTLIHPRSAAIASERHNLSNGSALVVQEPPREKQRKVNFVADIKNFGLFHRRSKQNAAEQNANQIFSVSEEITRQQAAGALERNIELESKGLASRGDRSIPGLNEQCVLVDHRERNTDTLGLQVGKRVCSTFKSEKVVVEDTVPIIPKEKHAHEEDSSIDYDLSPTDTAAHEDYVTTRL
TRPC4 act: opens the mouse TRPC4 cation channel; HEK293 TRPC4beta/mu-opioid, Fluo4 calcium fluorescence; hits give high values; B-score at 10 µM; 310,000 compounds, 0.49% hits;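 active = B-score above 5 SD of library B-scores, and initial fluorescence ratio not above library mean plus 5 SD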;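 note: positive B-score marks a calcium rise read as TRPC4 activation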
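Assay system: HEK293 stable line with TRPC4beta plus mu-opioid receptor. Times: dye 45 min RT, read 110 s. Measured by: kinetic Fluo4 calcium fluorescence. Measure: B score of integrated ratio. Controls: assay buffer as low control, maximal DAMGO as high control.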
TRPC6 inhibitor: blocks the mouse TRPC6 cation channel | B-score at 10 µM | Q61143 | AID 2553 | HEK293-TRPC6, membrane potential dye, ACh-evoked depolarization; hits give low values | 310,000 compounds, 1.1% hits;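 active = B-score under library mean minus 3 SD, initial fluorescence not abnormally high, positive integrated signal ratio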;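 note: B-score derived from integrated fluorescence ratio over the kinetic read; more negative B-score means stronger inhibition of depolarization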
TRPC4 inh: blocks the mouse TRPC4 cation channel | 300,000 compounds, 0.39% hits | HEK293 TRPC4beta/mu-opioid, DAMGO-evoked Fluo4 calcium flux; hits give low values | B-score at 10 µM | Q9QUQ5;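 active = B-score over 3 SD under the library average, no early fluorescence shift, positive overall ratio signal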
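Assay system: TRPC4beta/mu-opioid receptor HEK293 cell line; compound dosing: single concentration per test compound; detection: Fluo4 Ca2+ flux fluorescence; evaluation: per-well B score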
TRPC6 activator: activators of mouse TRPC6 channel | HEK293-TRPC6 membrane potential dye fluorescence; hits give high values | B-score at 10 µM | AID 2550 | 310,000 compounds, 0.13% hits;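 active = B-score of the integrated fluorescence ratio above library mean plus 3 SD, and starting fluorescence ratio within library mean plus 5 SD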;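 note: higher score means more depolarization so channel activation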
* = called active by the depositor; i = inactive; . = no result given. This is a sample that favours compounds with a hit; in the whole collection about 2.3% have one here.

SMILES | TRPC4 PAM | TRPC4 act | TRPC6 inhibitor | TRPC4 inh | TRPC6 activator
CN(C)c1ccc(N=Nc2ccccc2C(=O)OCC(=O)N(C)C2CCCCC2)cc1 | 11* | i | i | i | i
O=C(NC1CCCN(Cc2ccc(Cl)cc2)C1)c1ccoc1 (stereo not given) | i | 43* | i | i | i
Cc1ccc(C(=O)C(c2ccccc2)N2Cc3ccccc3C2=N)cc1 (stereo not given) | i | 210* | i | i | i
COc1ccc(-c2nn(C)c3sc(C(=O)NCCN(C)C)cc23)cc1OC | i | i | i | i | i
COc1ccc(C(=O)COc2ccccc2C(=O)Nc2ccccc2)cc1 | i | i | i | i | i
CCOC(=O)C(C(=O)Nc1ccccc1)C1CCCCC1 (stereo not given) | i | i | i | i | i
COC(=O)c1cccc2c1-c1ccccc1/C2=N/O | i | i | i | -7* | i
COc1ccc(OCCC(=O)Nc2ccccc2)cc1 | i | i | i | i | i
Cn1c(/N=C/c2ccccc2[N+](=O)[O-])nc2ccccc21 | 15* | i | i | i | i
CCCc1nc2ccc(NC(C)=O)cc2c(=O)n1Cc1ccccc1Cl | i | i | i | i | i
CCOc1ccc(N2CC(C(=O)Nc3nnc(C4CCCCC4)s3)CC2=O)cc1 (stereo not given) | i | i | i | i | i
Cc1sc2ccc3sccc3c2[n+]1C | i | i | -5.4* | i | i
CN(c1cccc(NC(=O)c2ccc(N(C)S(=O)(=O)c3ccccc3)cc2)c1)S(C)(=O)=O | 11* | i | i | i | i
CNC(=O)COC(=O)c1cc(-c2ccccc2)nn1-c1ccccc1 | i | i | i | i | i
CC1=C(C(=O)Nc2ccccc2C)C(c2ccc(C)o2)C2=C(CCCC2=O)N1 (stereo not given) | i | i | i | i | i
Cc1ccc(Cn2c(CN(C)Cc3ccccc3)nc3c2c(=O)n(C)c(=O)n3C)cc1 | 10* | i | i | i | i
CCOc1ccc(N(CC(=O)NCc2ccccc2Cl)S(=O)(=O)c2c(C)noc2C)cc1 | i | i | i | i | i
CCOC(=O)C1=C(C)N(CCCC(=O)O)C(=O)NC1c1ccc2ccccc2c1 (stereo not given) | i | i | i | i | i
C=CCN(CC=C)CCOc1ccccc1 | 12* | i | i | i | i
COc1ccc(-c2oc3ccccc3c2C(=O)Oc2ccccc2)cc1 | i | i | i | i | i
COc1ccc(C(=O)O)cc1S(=O)(=O)NCCN(C)C | i | i | i | i | i
CCOC(=O)C1CCN(C(=O)c2cc3ccccc3oc2=O)CC1 | i | i | i | i | i
CC1CN(C(=O)NCc2ccccc2)c2cc(Cl)ccc2O1 (stereo not given) | i | i | i | i | i
Cc1ccc(SC[C@H](Cc2ccccc2)N2CCN(CC(C)C)CCC2=O)cc1 | i | 47* | i | . | i
CCN(CCC(=O)Nc1cc(OC)cc(OC)c1)Cc1ccccc1 | i | 60* | i | i | i
SMILES | TRPC4 PAM | TRPC4 act | TRPC6 inhibitor | TRPC4 inh | TRPC6 activator
O=C(c1ccccc1)N1CCN(Cc2c[nH]c3ccccc23)CC1 | i | i | i | i | i
COc1ccc(C2=NN(C(=O)c3ccccc3)C(c3ccc(OC)c(OC)c3)C2)c(O)c1 (stereo not given) | i | i | i | -7* | i
O=C(NCCC1CCCCN1S(=O)(=O)c1ccccc1)C(=O)NCc1ccncc1 (stereo not given) | i | i | i | i | i
OC1(c2ccc(F)cc2)CCN(Cc2ccccc2)C1 (stereo not given) | i | i | i | -6* | i
CCN(CC)C(=O)C1CCCN(C(=O)c2cc(COc3cccc(OC)c3)on2)C1 (stereo not given) | i | i | i | i | i
Cc1nc(N)c(CC(Br)CBr)c(Cl)n1 (stereo not given) | i | i | i | i | i
Cn1nc([N+](=O)[O-])c(C(C#N)c2ccccn2)c(Cl)c1=O (stereo not given) | i | i | i | i | i
CC(=O)c1ccc(N2CCN(CC(O)COC(c3ccccc3)c3ccccc3C)CC2)cc1 (stereo not given) | 12* | i | i | i | i
COC(=O)[C@@H](Cc1c[nH]c2ccccc12)NC(=O)C1CCCN(S(=O)(=O)c2ccc(C)cc2)C1 (stereo not given in full) | i | i | i | i | i
CCc1ccc(C(C(=O)NC(C)(C)CC)N(Cc2ccco2)C(=O)Cn2nnc3ccccc32)cc1 (stereo not given) | i | i | i | i | i
O=C(COC(=O)c1ccc(Cl)nc1)Nc1nnc(-c2ccccc2)o1 | i | i | i | i | i
Cc1ccc(N(Cc2ccccc2)C(=O)c2cc(S(=O)(=O)N3CCOCC3)ccc2Cl)cc1 | 10* | i | i | i | i
O=C(OC1C2CCC1C1CN(CCc3ccccc3)CC12)c1ccccc1 (stereo not given) | i | i | i | -6* | i
CC(C)c1ccc(OCc2ccc(C(=O)N3CCCC3)o2)cc1 | 42* | i | i | i | i
Cc1cccn2c(=O)c(/C=C(\C#N)C(N)=O)c(N3CCN(c4ccccc4)CC3)nc12 | 12* | i | i | i | i
O=c1c2ccccc2nc(COc2ccccc2)n1/N=C/c1cc([N+](=O)[O-])ccc1O | 27* | i | i | i | i
COc1ccc(Cn2cccc(NC(=O)Nc3cccc(OC)c3)c2=O)cc1 | i | i | i | i | i
CC(C)C(NC(=O)c1ccc(C(C)(C)C)cc1)C(=O)NCC(c1ccccc1)N(C)C (stereo not given) | i | i | i | -7* | i
C#Cc1cccc(C(=O)NC2CCCN(C3Cc4ccccc4C3)C2)c1 (stereo not given) | i | 188* | i | i | i
COc1ccc(Nc2c(-c3ccc(C)cc3)nc3cnccn23)cc1 | i | i | i | i | i
CCOc1nc(-c2ccc(Cl)cc2Cl)ccc1C#N | i | i | i | i | i
